Assay [1] is described as follows: Cytotoxicity against human LKB1-positive NCI-H460 cells assessed as reduction in cell viability measured after 72 hrs by CellTiter-Blue cell viability assay. The class given is functional, cell-based. In a few lines: (§1)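 Monolayer cultures in RPMI-1640 with 10% FBS at 37°C, seeded at 850 (H460 CTR5), 660 (H460 LKB1+/+) or 1780 (H322) cells/well so that the end point reaches 70–80% confluence. Treated 72h; vehicle 0.15% DMSO. CellTiter-Blue added until colour change (50–60, 80–90 or 100–120 min respectively), fluorescence read at 590 nm. IC50 by nonlinear regression; three independent experiments.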
(The colour change of resazurin is a common sign of viable cells or microbes.)

The nature of assay [2]: Cytotoxicity against human NCI-H460 cells expressing CTR5 gene assessed as reduction in cell viability measured after 72 hrs by CellTiter-Blue cell viability assay. It counts as functional, cell-based. In a few lines: as §1
A short description of assay [3]: Cytotoxicity against human NCI-H322 cells assessed as reduction in cell viability measured after 72 hrs by CellTiter-Blue cell viability assay. The class given is functional, cell-based. In a few lines: as §1
Assay [4] in a line: Cytotoxicity against human NCI-H460 spheroids expressing CTR5 gene assessed as reduction in cell viability measured after 96 hrs by CellTiter-Glo luminescence viability assay. The class given is functional, cell-based. The settings on record: NCI-H460, 96 h. In a few lines: (§2)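 Spheroids grown in round-bottom ultralow-attachment wells, 495 (H460 CTR5) or 650 (H322) cells/well. Drug exposure 96h with DMSO vehicle. CellTiter-Glo added, shaken 20 min, left 10 min, then luminescence read. IC50 by nonlinear regression; three independent experiments.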
On the technique in general: ATP-based viability assays read luminescence as a measure of living cells.

A short description of assay [5]: Cytotoxicity against human NCI-H322 spheroids assessed as reduction in cell viability measured after 96 hrs by CellTiter-Glo luminescence viability assay. The settings on record: NCI-H322, 96 h. The class given is functional. In a few lines:
as §2

The test system of a further assay is NCI-H460. As to the kind of experiment: Induction of autophagy in human NCI-H460 cells expressing CTR5 gene assessed as acidic vesicular organelle formation measured after 72 hrs by acridine orange dye based flow cytometry (reference value: 91.2%). The class given is functional. In a few lines: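 H460 CTR5 cells plated in 6-well plates (0.095 × 10⁵ cells/well, RPMI-1640 with 10% FBS) and treated 24 h later with vehicle (0.15% DMSO), drug at 3 or 4 μM, or medium alone for 72 h. Bafilomycin A1 was added to the untreated well 30 min before staining as negative control. Cells were stained with acridine orange for 15 min at 37°C in the dark. Flow cytometry read the red/green (FL3/FL1) ratio; three independent experiments.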
In general terms: Flow cytometry measures light scatter and fluorescence of single cells or particles in a stream.

Setting [6] is: Homo sapiens, NCI-H460, 72 h, read-out: IC50.
Where [7] appears, read: Homo sapiens, NCI-H322, 72 h, read-out: IC50.

On to `C=C(C)[C@@H]1CC[C@]2(C)[C@H](C[C@@H](F)C34OC(=O)[C@@]5(CC[C@@H](C)[C@H](C)[C@@H]35)CC[C@]42C)[C@@]1(C)CCC(=O)NCC`, for which the IC50 – broadly, the concentration needed to halve the response being measured – in assay [1] (setting [6]) was 7.8 µM; in assay [2] (setting [6]) it was 5.3 µM; in assay [3] (setting [7]), 7.3 µM; in assay [4] it was 5.7 µM; in assay [5], 11.6 µM.
In the case of `C=C(C)[C@@H]1CC[C@]2(C)[C@H](C[C@@H](F)C34OC(=O)[C@@]5(CC[C@@H](C)[C@H](C)[C@@H]35)CC[C@]42C)[C@@]1(C)CCC(=O)NCc1ccc(C)cc1`, the half-maximal inhibitory concentration (IC50) in assay [1] (setting [6]), in assay [2] (setting [6]) and in assay [3] (setting [7]) was more than 50 µM throughout.
Turning to `C[C@H]1[C@H](C)CC[C@]2(C(=O)O)CC[C@]3(C)C(=CC[C@@H]4[C@@]5(C)CC[C@H](O)C(C)(C)[C@@H]5CC[C@]43C)[C@H]12` [URSOLIC ACID], the half-inhibitory concentration (IC50) in assay [1] (setting [6]) came to 21.1 µM; in assay [2] (setting [6]), 14.8 µM; in assay [3] (setting [7]) it was 15.3 µM; in assay [4], 30.8 µM; in assay [5] it was 18.2 µM.
For `C=C(C)[C@@H]1CC[C@]2(C)[C@H](C[C@@H](F)C34OC(=O)[C@@]5(CC[C@@H](C)[C@H](C)[C@@H]35)CC[C@]42C)[C@@]1(C)CCC(=O)NCCc1cccc(Cl)c1`, the IC50 in assay [1] (setting [6]), in assay [2] (setting [6]) and in assay [3] (setting [7]) was more than 50 µM in each case.
Take `C=C(C)[C@@H]1CC[C@]2(C)[C@H](C[C@@H](F)C34OC(=O)[C@@]5(CC[C@@H](C)[C@H](C)[C@@H]35)CC[C@]42C)[C@@]1(C)CCC(=O)NCCc1ccccc1OC`: the 50% inhibitory concentration (IC50) in assay [1] (setting [6]), in assay [2] (setting [6]) and in assay [3] (setting [7]) was more than 50 µM in each case.
On to `C=C(C)[C@@H]1CC[C@]2(C)[C@H](C[C@@H](F)C34OC(=O)[C@@]5(CC[C@@H](C)[C@H](C)[C@@H]35)CC[C@]42C)[C@@]1(C)CCC(N)=O`, for which the IC50 was 21.8 µM in assay [1] (setting [6]), 23 µM in assay [2] (setting [6]) and 24.1 µM in assay [3] (setting [7]).
Regarding `C=C(C)[C@@H]1CC[C@]2(C)[C@H](C[C@@H](F)C34OC(=O)[C@@]5(CC[C@@H](C)[C@H](C)[C@@H]35)CC[C@]42C)[C@@]1(C)CCC(=O)NC`, the IC50 in assay [1] (setting [6]) was found to be 6.7 µM; in assay [2] (setting [6]), 4.5 µM; in assay [3] (setting [7]), 6.8 µM; in assay [4], 3 µM; in assay [5], 12.1 µM.
Take `C[C@H]1[C@H](C)CC[C@@]23CC[C@]4(C)C(OC2=O)([C@H](F)C[C@@H]2[C@@]5(C)CCC(=O)C(C)(C)[C@@H]5CC[C@]24C)[C@H]13`: the IC50 in assay [1] (setting [6]), in assay [2] (setting [6]) and in assay [3] (setting [7]) was more than 50 µM each time.
Take `C=C(C)[C@@H]1CC[C@]2(C)[C@H](C[C@@H](F)C34OC(=O)[C@@]5(CC[C@@H](C)[C@H](C)[C@@H]35)CC[C@]42C)[C@@]1(C)CCC(=O)Nc1ccccc1`: the IC50 in assay [1] (setting [6]), in assay [2] (setting [6]) and in assay [3] (setting [7]) was more than 50 µM in each case.
Regarding `C[C@H]1[C@H](C)CC[C@@]23CC[C@]4(C)C(OC2=O)([C@H](F)C[C@@H]2[C@@]5(C)CCC(=O)OC(C)(C)[C@@H]5CC[C@]24C)[C@H]13`, the IC50 result in assay [1] (nci-h460), in assay [2] (nci-h460) and in assay [3] (nci-h322) was “Nd(Insoluble)” throughout.
In the case of `C[C@H]1[C@H](C)CC[C@@]23CC[C@]4(C)C(OC2=O)([C@H](F)C[C@@H]2[C@@]5(C)CCC(=O)NC(C)(C)[C@@H]5CC[C@]24C)[C@H]13`, the IC50 was 13.5 µM in assay [1] (setting [6]), more than 25 µM in assay [2] (setting [6]) and more than 25 µM in assay [3] (setting [7]).
Take `C=C(C)[C@@H]1CC[C@]2(C)[C@H](C[C@@H](F)C34OC(=O)[C@@]5(CC[C@@H](C)[C@H](C)[C@@H]35)CC[C@]42C)[C@@]1(C)CCC(=O)O`: the concentration for half-maximal inhibition (IC50) in assay [1] (setting [6]), in assay [2] (setting [6]) and in assay [3] (setting [7]) was more than 50 µM in each case.
With `C=C(C)[C@@H]1CC[C@]2(C)[C@H](C[C@@H](F)C34OC(=O)[C@@]5(CC[C@@H](C)[C@H](C)[C@@H]35)CC[C@]42C)[C@@]1(C)CCC(=O)NCCc1ccccc1`, the half-maximal inhibitory concentration (IC50) in assay [1] (setting [6]), in assay [2] (setting [6]) and in assay [3] (setting [7]) was more than 50 µM throughout.
For the molecule `C=C(C)[C@@H]1CC[C@]2(C)[C@H](C[C@@H](F)C34OC(=O)[C@@]5(CC[C@@H](C)[C@H](C)[C@@H]35)CC[C@]42C)[C@@]1(C)CCC(=O)NCc1ccc(F)cc1`, the half-maximal inhibitory concentration (IC50) in assay [1] (setting [6]), in assay [2] (setting [6]) and in assay [3] (setting [7]) was more than 50 µM each time.
Consider `CO/C1=C\C(C)=C\[C@@H](C)[C@@H](O)[C@@H](C)C/C(C)=C/C=C/[C@H](OC)[C@@H]([C@@H](C)[C@@H](O)[C@H](C)[C@@]2(O)C[C@@H](O)[C@H](C)[C@@H](C(C)C)O2)OC1=O` [BAFILOMYCIN A1], for which, in the assay on NCI-H460, the Activity amounted to 100%.
Consider `C[C@H]1[C@H](C)CC[C@@]23CC[C@]4(C)C(OC2=O)([C@H](F)C[C@@H]2[C@@]5(C)CC[C@H](O)C(C)(C)[C@@H]5CC[C@]24C)[C@H]13`, for which the concentration for half-maximal inhibition (IC50) amounted to 18.7 µM in assay [1] (setting [6]), 19.3 µM in assay [2] (setting [6]), 14.3 µM in assay [3] (setting [7]) and 19.5 µM in assay [4].
As to `C=C(C)[C@@H]1CC[C@]2(C)[C@H](C[C@@H](F)C34OC(=O)[C@@]5(CC[C@@H](C)[C@H](C)[C@@H]35)CC[C@]42C)[C@@]1(C)CCC#N`, the IC50 in assay [1] (setting [6]), in assay [2] (setting [6]) and in assay [3] (setting [7]) was more than 17 µM in each case.

For the origin of these results see ChEMBL document CHEMBL3871266, “Synthesis and cytotoxic activity of novel A-ring cleaved ursolic acid derivatives in human non-small cell lung cancer cells” (Eur J Med Chem, 2016).
